Source: PubChem BioAssay (several laboratories)
Diaphorase inh = diaphorase inhibitors and chemical oxidizers, primary screen, counter-screen for diaphorase-coupled primary assays, biochemical, uHTS, resorufin fluorescence | diaphorase resazurin-to-resorufin fluorescence, NADH, 16 min; bacterial (C. kluyveri) enzyme, not human | inhibition, % at 20 µM | 0.69% of 190,000 active;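 active means primary screen inhibition at 20 µM above a set limit, cut at about 50% in these data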;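 further: plate controls were DMSO with full reaction for no effect and wells lacking NADH for full effect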
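Test system: Clostridium kluyveri diaphorase enzyme / Quantity: diaphorase at 0.14 U/mL in enzyme working solution / Incubation: 16-min room-temperature incubation before reading / Benchmarks: NADH-free wells as positive control, DMSO-only neutral wells / Signal: resorufin fluorescence 544/590 nm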
Diaph act CS = compounds boosting diaphorase resazurin reduction – biochemical, uHTS, resorufin fluorescence, counter-screen for diaphorase-coupled primary assays, primary screen; Diaphorase/resazurin coupled assay, 16 min; active compounds read high; 1 = vehicle wells, 0 = NADH-free wells; activation factor at 20 µM; 0.005% of 190,000 active; AID 1229, 2008;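 active means diaphorase activity raised at least twofold by the compound at 20 µM; inactive means activation factor below 2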
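Test system: Clostridium kluyveri diaphorase, purified enzyme; input: enzyme 0.07 U/mL final; buffer or medium: 50 mM HEPES pH 7.4 with 4.542 mM MgCl2, 0.005% Tween 20; also added: 0.114 mM NADH and 0.1 mM resazurin, final amounts; schedule: 16 min enzyme reaction, ambient temperature; technique: fluorescence of resorufin, 544 nm excitation, 590 nm emission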
PfG6PD inh = PfG6PD enzyme inhibitors, primary screen, biochemical, fluorescence intensity, uHTS; PfGluPho enzyme, NADPH resazurin-diaphorase fluorescence; inhibition, % at 20 µM; glucose-6-phosphate dehydrogenase-6-phosphogluconolactonase (Plasmodium falciparum 3D7); 0.78% of 350,000 active;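 active means inhibition reaching at least a set limit at 20 µM in the primary screen, cut at about 59% in these data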;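 further: 0% = DMSO wells with substrate and 100% = DMSO wells lacking glucose-6-phosphate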
Redox H2O2 prof = compounds producing H2O2 with reducing agent – biochemical, NIH compound library profiling, artefact control for MLSCN library redox annotation, primary screen. DTT-dependent redox cycling H2O2, phenol red/HRP absorbance; 100% = 100 µM peroxide control, 0% = buffer. 0.03% of 200,000 active. activation, % at 10 µM;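 active means activation of at least 50% relative to the plate's high and low controls in the primary single-dose screen; inactive means activation below 50%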;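 further: compound incubated with DTT at 0.8 mM final as the reducing agent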
L major viab = Leishmania major promastigote growth inhibition, primary screen. Leishmania major promastigotes, resazurin fluorescence viability. inhibition, % at 10 µM. 9% of 200,000 active. AID 1063, 2008;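 further: promastigotes grown with compound for 44 hours at 28 °C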
G6PDH counter = L. mesenteroides G6PDH inhibitors, counter-screen for G6PDH-coupled screening assays, biochemical, Leuconostoc mesenteroides enzyme. glucose-6-phosphate dehydrogenase [Leuconostoc mesenteroides]. Purified L. mesenteroides G6PDH, diaphorase/resazurin coupled fluorescence, 45 min. inhibition, % at 5 µM. 0.12% of 200,000 active. AID 1020, 2008
The depositor's hits bear a star; . = not tested or not shown. The full list was thinned out, with hits kept by preference. Unless noted, no stated cut-off is given here; in the data, active means inhibition above about 50%; inactive means the rest.

SMILES	Diaphorase inh	Diaph act CS	PfG6PD inh	Redox H2O2 prof	L major viab	G6PDH counter
Cc1ccc(-c2nn(Cc3ccccc3)cc2C=O)cc1	10.0	0.9	1.3	-0.4	35.6	-9.1
O=C(O)c1cccc2c1NC(c1cccc([N+](=O)[O-])c1)C1CC(Sc3ccccc3[N+](=O)[O-])C(Cl)C21 (centres undefined)	94.4*	0.1	11.8	0.2	2.4	14.4
C[C@]1(O)CCC2C3CC[C@H]4C[C@@H](OC(=O)[C@@H](N)CCCCN)CC[C@]4(C)C3CC[C@@]21C (some centres undefined)	.	.	-3.0	.	.	.
O=C1Nc2ccccc2/C1=C/c1cnc[nH]1	11.0	0.9	-1.3	1.0	98.1*	2.5
Nc1ncn[nH]1	.	.	-5.1	.	.	.
CCN1C(=O)C(=Cc2ccc(C)s2)C(=O)N(CC)C1=S	3.4	1	31.6	0.6	84.3*	-0.7
CCOC(=O)[C@@H]1[C@H]2COc3ccc(Br)cc3[C@H]2N2C(=O)N(c3cccc(C)c3)C(=O)[C@]12C	.	.	16.9	.	.	.
CCCCCCn1c(=O)c(C(=O)Nc2cnccn2)c(O)c2ccccc21	-10.1	1.1	0.2	0.4	100.0*	8.2
Nc1c(Br)cc([N+](=O)[O-])cc1[N+](=O)[O-]	.	.	11.1	.	.	.
CCOc1cccc(C2NCc3ccccc3-n3cccc32)c1O (centres undefined)	-0.5	1	14.1	0.6	19.2	2.3
CN1CCN(C(=O)COc2ccc3ccccc3c2)CC1	.	.	-7.8	.	.	.
CCOc1ccccc1CN1C2CCC1CC(c1ccc(C)cc1)C2 (centres undefined)	.	.	-12.7	.	.	.
O=C1NC(=O)C(C2CCCCCC2)C(=O)N1	.	.	-12.5	.	.	.
COc1ccc(OCC(=O)N2CCN(C3CCC(c4ccccc4)CC3)CC2)cc1 (centres undefined)	17.8	0.8	14.2	-0.3	59.9*	-5.4
CC1CCC(C(C)C)C(OC(=O)COC(=O)c2ccccc2N)C1 (centres undefined)	12.5	0.9	19.7	0.8	55.0*	11.0
CCOc1ccc([N+](=O)[O-])cc1CNCCc1ccccc1	18.7	0.8	42.5	0.0	96.5*	-4.9
CCOC(=O)c1cncn1[C@H](C)c1ccccc1	8.8	0.9	.	.	.	13.5
CCOC(=O)c1c(-n2c(C)cc(C=C3C(=O)NC(=O)NC3=O)c2C)sc2c1CCCC2	9.5	0.9	-4.4	0.2	83.9*	5.4
CCOP1(=S)Oc2cc3c(cc2C(C(=O)OC)(C(F)(F)F)O1)OCO3 (centres undefined)	5.7	0.9	64.0*	-1.5	0.0	2.9
O=C(COc1ccc2ccccc2c1)N1CCN(C2CCN(Cc3ccccc3)CC2)CC1	8.8	0.9	-4.8	-0.2	92.2*	-18.2
Cc1cc(C)c(N=Cc2c(O)[nH]c(=O)[nH]c2=O)c(C)c1	.	.	13.8	.	.	.
Cc1c2ccncc2c(C)c2c1[nH]c1ccccc12	-36.1	1.4	26.3	-0.7	100.3*	4.6
O=C(COc1ccccc1)N1CCN(C2CCCC2)CC1	14.7	0.9	7.0	-0.1	84.9*	-5.5
COC(=O)C1=C(c2c(C)noc2C)C[C@@H]2CC[C@H]1N2C(=O)NCc1ccc(C(F)(F)F)cc1	.	.	-10.3	.	.	.
CCOc1cccc(=NC2CCCCC2)c2c(C)n(C)c(C)c12	.	.	6.7	.	.	.
SMILES	Diaphorase inh	Diaph act CS	PfG6PD inh	Redox H2O2 prof	L major viab	G6PDH counter
COc1cc2c3cc1Oc1cc(ccc1O)C[C@@H]1c4c(cc(OC)c(O)c4Oc4ccc(cc4)C[C@H]3N(C)CC2)CCN1C	17.3	0.8	34.9	0.3	100.5*	16.1
Cc1cccc(CN2CCN(Cc3ccc(Cl)cc3)CC2)c1	-7.2	1.1	21.4	2.8	88.6*	1.0
COc1cc(/C=N/NP(=S)(c2ccccc2)c2ccccc2)ccc1O	17.4	0.8	-1.3	-0.2	80.7*	9.9
CC1CCCN(C(=O)c2ccc(N3CC4CC(C3)c3cccc(=O)n3C4)c([N+](=O)[O-])c2)C1 (centres undefined)	0.0	1	1.3	-0.3	-0.9	4.8
Cc1ccc(-c2cc(-c3ccc(C)cc3)[n+](-c3ccccc3)c(-c3ccc(C)cc3)c2)cc1	.	.	9.4	.	.	.
COc1ccc(-c2ccc3n2Cc2cnnn2-c2ccccc2-3)cc1	.	.	10.0	.	.	.
COc1cc(CNCCc2c[nH]c3ccccc23)cc(OC)c1	.	.	10.3	.	.	.
C[C@]12CCC3C(CC[C@H]4C[C@H](OC(=O)c5cccnc5)CC[C@]34C)C1CCC2=O (some centres undefined)	.	.	-9.2	.	.	.
COC(=O)C[C@]1(C(=O)OC)CN(C#N)N(c2ccc(Cl)cc2)C12c1ccccc1-c1ccccc12	15.9	0.8	22.2	-0.8	100.4*	3.8
CC12CCC(=O)C=C1CC(O)C1C2CCC2(C)C1CCC2(C)O (centres undefined)	.	.	-3.1	.	.	.
CC1CCN(C(=O)c2ccc(N3CC4CC(C3)c3cccc(=O)n3C4)c([N+](=O)[O-])c2)CC1 (centres undefined)	10.4	0.9	-3.6	0.2	70.8*	6.4
Oc1ccc(/C=N/NP(=S)(c2ccccc2)c2ccccc2)cc1	10.7	0.9	34.1	0.3	89.6*	3.0
CC(NCc1ccc(Cl)cc1Cl)C(O)c1ccccc1 (centres undefined)	12.1	0.9	0.8	-3.4	64.4*	9.6
Oc1ccc(Cl)cc1CN1CCN(Cc2ccccc2)CC1	5.4	0.9	6.5	-0.1	62.7*	3.8
CN1CCC(O)(c2ccc(Cl)cc2)C(C(=O)c2ccc(Cl)cc2)C1 (centres undefined)	10.6	0.9	9.8	-0.8	85.7*	0.2
COC(=O)C1=C(c2cccc(C#N)c2)C[C@@H]2CC[C@H]1N2C(=O)NCC1CC1	.	.	-7.7	.	.	.
CCCCn1c(=O)c(C(=O)Nc2ccsc2C(=O)OC)c(O)c2ccccc21	5.2	0.9	-22.4	0.3	53.2*	-20.3
O=C(COc1ccc2ccccc2c1)N1CCN(CC2CC3C=CC2C3)CC1 (centres undefined)	10.0	0.9	16.0	1.0	57.6*	9.1
CC(NCc1ccc(Cl)cc1)C(O)c1ccccc1 (centres undefined)	3.6	1	-6.2	1.8	87.0*	3.9
COc1ccc(OCC(=O)N2CCCC(N3CCN(c4ccccc4C)CC3)C2)cc1 (centres undefined)	.	.	-10.5	.	.	.
